Screening results: PubChem, several laboratories
This is a sample that favours compounds with a hit; in the whole collection about 2% have one here.
Rev-RRE block: HIV Rev-RRE protein-RNA interaction inhibition. P05866. 97,000 tested, 0.79% active. Rev peptide-RRE RNA binding, FRET. inhibition, % at 8 µM;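 active = inhibition above the screen-wide mean plus 3 SD, cut at about 35% in these data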;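 note: 0% = median DMSO wells and 100% = median Neomycin B control wells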
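Material: labelled RRE RNA duplex and labelled Rev peptide / Buffer or medium: HEPES pH 7.5 salt buffer with EDTA / Compound dosing: single point, 8 µM final nominal compound concentration / Benchmarks: DMSO low control, neomycin B high control / Timing: 5 min preincubation and 15 min binding, 25 °C / Technique: FRET fluorescence readout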
PTPN22 inh 2: inhibitors of human LYP (PTPN22) phosphatase. 96,000 tested, 0.21% active. Q9Y2R2. inhibition, % at 2 µM. recombinant LYP catalytic domain, DiFMUP fluorescence. AID 640;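 active = inhibition at 2 µM at or above a set limit, the screen mean plus 3 SD, cut at about 24% in these data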;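 note: 0% = DMSO with enzyme and 100% = enzyme fully blocked by orthovanadate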
LYP act: activators of human LYP (PTPN22) phosphatase; Q9Y2R2; recombinant LYP, DiFMUP fluorescence; 0 = plate median, 100 = signal doubled; activation, % at 2 µM; 96,000 tested, 0.11% active; AID 697;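 active = activation at 2 µM above a set limit, the mean plus 5 SD, cut at about 37% in these data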
EphB4 ephrin blk: antagonists of human EphB4-ephrin-B2 interaction | AID 720 | P54760 | inhibition, % at 7 µM | EphB4 LBD / TNYL-RAW-Alexa532 peptide, fluorescence polarization | 97,000 tested, 0.15% active;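 active = inhibition above the screen-wide mean inhibition plus 3 SD, cut at about 15% in these data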;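 note: 0% = DMSO wells and 100% = excess unlabeled TNYL-RAW peptide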
Target sequence (P54760 whole entry, looked up, the tested form may be a part): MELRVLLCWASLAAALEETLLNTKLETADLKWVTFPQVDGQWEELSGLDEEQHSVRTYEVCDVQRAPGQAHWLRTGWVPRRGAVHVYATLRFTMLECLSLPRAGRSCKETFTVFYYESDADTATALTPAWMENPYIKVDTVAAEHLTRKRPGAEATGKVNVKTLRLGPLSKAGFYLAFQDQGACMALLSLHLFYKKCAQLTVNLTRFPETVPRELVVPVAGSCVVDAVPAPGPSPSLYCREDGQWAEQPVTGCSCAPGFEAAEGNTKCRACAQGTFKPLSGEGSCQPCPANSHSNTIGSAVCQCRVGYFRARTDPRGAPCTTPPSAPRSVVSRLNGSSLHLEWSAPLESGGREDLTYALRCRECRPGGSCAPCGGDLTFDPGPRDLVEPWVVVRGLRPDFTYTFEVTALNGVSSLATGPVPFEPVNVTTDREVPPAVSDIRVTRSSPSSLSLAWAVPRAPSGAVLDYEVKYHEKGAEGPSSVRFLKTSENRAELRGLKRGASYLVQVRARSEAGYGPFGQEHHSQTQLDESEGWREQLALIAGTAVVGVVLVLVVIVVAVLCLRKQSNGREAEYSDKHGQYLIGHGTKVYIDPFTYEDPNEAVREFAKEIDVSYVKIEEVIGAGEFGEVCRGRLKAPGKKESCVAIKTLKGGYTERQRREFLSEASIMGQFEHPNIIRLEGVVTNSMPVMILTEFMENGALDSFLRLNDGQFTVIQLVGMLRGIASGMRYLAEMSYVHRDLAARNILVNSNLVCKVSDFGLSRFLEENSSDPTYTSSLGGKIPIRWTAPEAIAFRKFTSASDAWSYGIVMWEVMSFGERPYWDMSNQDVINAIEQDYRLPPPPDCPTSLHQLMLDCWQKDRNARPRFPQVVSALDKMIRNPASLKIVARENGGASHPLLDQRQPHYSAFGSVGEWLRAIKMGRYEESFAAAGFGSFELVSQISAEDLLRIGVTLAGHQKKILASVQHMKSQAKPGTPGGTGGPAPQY
Plk1 PBD FP: blocks phosphopeptide binding to human Plk1 polo box domain | Plk1 PBD phosphopeptide binding, fluorescence polarization | 97,000 tested, 0.13% active | inhibition, %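 (tested at about 20 µM)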 | P53350 | AID 693; in the data active = inhibition above about 34%, passing the limit was not always enough
PLK1 kinase inh: inhibitors of human PLK1 kinase; P53350; AID 619; inhibition, % at 10 µM; recombinant PLK1 kinase, TR-FRET peptide phosphorylation; 97,000 tested, 0.53% active;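 active = inhibition of 50% or more in the single-concentration screen; inactive = inhibition below 50%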;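 note: 0% = DMSO max control and 100% = H-89 dihydrochloride min control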
PTPN22 act conf: confirmation of human LYP phosphatase activators; shares compounds with LYP act; Recombinant LYP, DIFMUP fluorescence, activation; zero set by plate's median compound well; activation, % at 2 µM; 100 tested, under 10 active; call rule not given here
Starred values were filed as active, the others as inactive; i = inactive; / = no result given.

SMILES	Rev-RRE block	PTPN22 inh 2	LYP act	EphB4 ephrin blk	Plk1 PBD FP	PLK1 kinase inh	PTPN22 act conf
Cc1ccc(S(=O)(=O)Nc2nc3ccccc3nc2N2CCN(c3ccccc3F)CC2)cc1	9	8	-8	0	-10	-8	/
c1ccc2c(c1)ncn2Cc1nnc2sc(-c3ccncc3)nn12	2	-56	51*	0	-1	-14	7
NS(=O)(=O)c1ccc(N2N=C(c3ccc(Br)cc3)CC2c2ccc(F)cc2)cc1 (stereo not given)	6	14	-10	-1	7	-21	/
Cc1cccc(C(=O)NNC(=O)c2cc3cc4ccccc4nc3s2)c1	20	4	-1	0	25	-9	/
CC(C)(C)NCCCCOc1ccc(F)cc1	8	-43	40*	-8	14	-10	-2
COc1cc(-c2nc(S(=O)(=O)c3ccccc3)c(N3CCOCC3)o2)cc(OC)c1OC	8	4	-3	6	9	-10	/
Cc1ccc(OCC2Cn3c(nc4c3c(=O)n(C)c(=O)n4C)O2)cc1 (stereo not given)	4	-2	5	2	-5	37	/
COc1ccc2c(C)cc(N3CCOCC3)nc2c1	11	-10	12	7	-9	-2	/
CC1=CC(C)(C)N2C(=O)C3(C(C#N)=C(N)OC4=C3C(=O)CCC4)c3c(C)c(C)cc1c32 (stereo not given)	2	0	-2	1	2	-2	/
COc1ccc(OC)c(C(O)c2nc3ccccc3n2C(C)C)c1 (stereo not given)	2	-1	-1	-5	12	-15	/
CN(C)c1ccc(/C=C/C=C2/SC(=S)N(c3ccccc3)C2=O)cc1	i	-38	40*	-11	-16	-8	0
Cc1c(-c2nc(N)nc(Nc3ccccc3)n2)oc2ccccc12	-5	-37	37*	-10	1	-12	-1
COCCCN1CC23C=CC(O2)C(C(=O)OC)C3C1=O (stereo not given)	4	-6	5	-4	-10	6	/
COCCCNC(=O)c1ccc(CS(=O)(=O)Cc2cccc(C)c2)o1	2	-41	37*	-2	4	1	8
CC(C)CCn1c(SCCc2ccccc2)nc2c1c(=O)[nH]c(=O)n2C	11	10	-11	9	-13	-12	/
CCC(=O)NC(C)C(c1cccs1)N1CCN(c2ccccc2)CC1 (stereo not given)	5	-48	43*	1	21	-14	4
Cc1cc(F)ccc1NCc1cccnc1	2	-36	38*	-1	18	-8	6
CCOC(=O)C1=C(CSc2nc(-c3ccccc3)ccc2C#N)OC(N)=C(C#N)C1c1ccccc1 (stereo not given)	27	-41	39*	-4	-9	-7	-3
